Assay results: ChEMBL document CHEMBL1148788 (J Med Chem, 2007)
Several values for one entry are separate records, joined by “and”; a condition that tells them apart may be missing. Equal entries are not always repeated. Activity calls are given as the source filed them. The rule behind the calls is not given here.

Assays:
[1] = target: T1, Neuronal acetylcholine receptor; alpha3/beta4 (Rattus norvegicus, UniProt P04757+P12392); experiment: Antagonist activity at rat alpha3beta4 nAChR expressed in HEK293 cells by FMP assay; format: functional, cell-based, Homo sapiens
[2] = Displacement of [3H]methyllycaconitine from chimeric alpha7nAChR K145A mutant/5HT3A receptor in tsA201 cells; format: cell-based, Homo sapiens
Summary of the method: (§1)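 tsA-201 cells transiently transfected with 4 µg WT or mutant α7/5-HT3A chimera and assayed 2 days later. Membranes washed twice at 50000g in 50 mM Tris-HCl pH 7.2. Incubated with 0.5 nM [3H]MLA and compound for 2.5 h at room temperature with shaking; nonspecific binding with 5 mM (S)-nicotine. PEI-soaked GF/C filtration, scintillation counting. Ki derived; duplicate, 3–7 experiments.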

[3] = Antagonist activity at human alpha7nAChR Y93A mutant co-expressed with human Ric3 in tsA201 cells by FMP assay; format: functional, cell-based
[4] = cells; format: functional, cell-based; conditions: Homo sapiens, HEK293
[5] = test system: tsA201; experiment: Displacement of [3H]methyllycaconitine from chimeric alpha-7nAChR W149A mutant/5HT3A receptor in tsA201 cells; format: cell-based; conditions: Homo sapiens; summary of the method: as §1
[6] = target: T2, Neuronal acetylcholine receptor subunit alpha-7 (Homo sapiens, UniProt P36544); experiment: Antagonist activity at human alpha-7 nAChR in tsA201 cells coexpressed with Ric3 by FMP assay; format: functional, cell-based
Target sequence in this assay (P36544 whole entry): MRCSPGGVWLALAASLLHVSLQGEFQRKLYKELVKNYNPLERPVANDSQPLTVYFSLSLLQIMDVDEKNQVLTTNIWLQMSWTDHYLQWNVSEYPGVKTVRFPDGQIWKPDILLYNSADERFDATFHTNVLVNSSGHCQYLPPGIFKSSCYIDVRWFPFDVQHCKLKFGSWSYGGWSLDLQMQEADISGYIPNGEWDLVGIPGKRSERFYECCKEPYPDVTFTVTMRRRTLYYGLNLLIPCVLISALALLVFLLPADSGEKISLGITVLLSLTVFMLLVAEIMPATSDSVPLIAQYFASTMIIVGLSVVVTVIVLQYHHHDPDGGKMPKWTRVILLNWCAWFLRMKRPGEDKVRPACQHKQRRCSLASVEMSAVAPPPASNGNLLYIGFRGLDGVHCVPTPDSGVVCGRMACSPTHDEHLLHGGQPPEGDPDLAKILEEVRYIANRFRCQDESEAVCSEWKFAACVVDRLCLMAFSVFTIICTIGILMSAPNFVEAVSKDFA

[7] = Displacement of [3H]methyllycaconitine from chimeric alpha-7nAChR Y195F mutant/5HT3A receptor in tsA201 cells; format: cell-based, Homo sapiens; summary of the method: as §1
[8] = Displacement of [3H]methyllycaconitine from chimeric alpha-7nAChR D197A mutant/5HT3A receptor in tsA201 cells; format: cell-based, Homo sapiens; summary of the method: as §1
[9] = target: T3, Glycine receptor subunit alpha-1 (Homo sapiens, UniProt P23415); experiment: Antagonist activity at human glycine alpha-1 receptor in HEK293 cells by FMP assay; format: functional, cell-based
T3 sequence (P23415 whole entry): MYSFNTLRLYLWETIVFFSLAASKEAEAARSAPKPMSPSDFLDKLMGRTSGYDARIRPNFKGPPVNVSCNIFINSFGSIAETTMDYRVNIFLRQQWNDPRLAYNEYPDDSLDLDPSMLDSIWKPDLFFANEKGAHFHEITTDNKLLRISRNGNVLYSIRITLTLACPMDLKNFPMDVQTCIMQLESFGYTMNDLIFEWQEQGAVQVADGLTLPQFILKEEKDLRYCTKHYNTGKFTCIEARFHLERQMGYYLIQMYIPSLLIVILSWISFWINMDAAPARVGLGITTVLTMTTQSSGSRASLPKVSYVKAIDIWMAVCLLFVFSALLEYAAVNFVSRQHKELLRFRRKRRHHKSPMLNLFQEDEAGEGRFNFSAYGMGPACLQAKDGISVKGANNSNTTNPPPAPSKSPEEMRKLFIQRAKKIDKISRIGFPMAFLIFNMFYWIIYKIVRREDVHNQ

[10] = Displacement of [3H]methyllycaconitine from chimeric alpha-7nAChR Y168A mutant/5HT3A receptor in tsA201 cells; format: cell-based, Homo sapiens; summary of the method: as §1
[11] = target: T2, Neuronal acetylcholine receptor subunit alpha-7; experiment: Displacement of [3H]methyllycaconitine from chimeric alpha7nAChR/5HT3A in tsA201 cells; format: cell-based
Target sequence in this assay (P36544 23-502 limits assumed): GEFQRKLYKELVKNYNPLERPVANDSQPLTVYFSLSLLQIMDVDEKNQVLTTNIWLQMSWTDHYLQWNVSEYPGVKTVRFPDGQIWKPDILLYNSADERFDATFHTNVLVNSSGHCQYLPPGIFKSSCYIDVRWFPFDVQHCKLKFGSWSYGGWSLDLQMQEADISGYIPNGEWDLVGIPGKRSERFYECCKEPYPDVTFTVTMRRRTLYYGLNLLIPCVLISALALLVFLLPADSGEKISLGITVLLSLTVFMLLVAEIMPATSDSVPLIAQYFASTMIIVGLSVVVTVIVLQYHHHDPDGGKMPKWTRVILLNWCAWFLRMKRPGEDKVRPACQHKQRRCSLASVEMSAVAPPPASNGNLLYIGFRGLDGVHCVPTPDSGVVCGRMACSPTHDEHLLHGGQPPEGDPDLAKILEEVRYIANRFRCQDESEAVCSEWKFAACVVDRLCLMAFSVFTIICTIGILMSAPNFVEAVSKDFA

[12] = Antagonist activity at human alpha7 nAChR W149Y mutant co-expressed with human Ric3 in tsA201 cells by FMP assay; format: functional, cell-based
[13] = Displacement of [3H]methyllycaconitine from chimeric alpha7nAChR Y195A mutant/5HT3A receptor in tsA201 cells; format: cell-based, Homo sapiens; summary of the method: as §1
[14] = Antagonist activity at human alpha-7 nAChR Y195A mutant coexpressed with human Ric3 in tsA201 cells by FMP assay; format: functional, cell-based
[15] = Antagonist activity at human alpha-7 nAChR Y188A mutant coexpressed with human Ric3 in tsA201 cells by FMP assay; format: functional, cell-based
[16] = test system: tsA201; experiment: Displacement of [3H]methyllycaconitine from chimeric alpha-7nAChR W55A/Y195A mutant /5HT3A receptor in tsA201 cells; format: cell-based; conditions: Homo sapiens; summary of the method: as §1
[17] = Displacement of [3H]methyllycaconitine from chimeric alpha-7nAChR N107A mutant/5HT3A receptor in tsA201 cells; format: cell-based, Homo sapiens; summary of the method: as §1
[18] = target: T2, Neuronal acetylcholine receptor subunit alpha-7
Target sequence in this assay (P36544 whole entry): as the sequence (P36544 whole entry) above

[19] = test system: tsA201; experiment: Displacement of [3H]methyllycaconitine from chimeric alpha-7nAChR W149Y mutant/5HT3A receptor W149Y mutant in tsA201 cells; format: cell-based; conditions: Homo sapiens; summary of the method: as §1
[20] = Displacement of [3H]methyllycaconitine from chimeric alpha-7nAChR S150A mutant/5HT3A receptor in tsA201 cells; format: cell-based, Homo sapiens; summary of the method: as §1
[21] = target: T4, 5-hydroxytryptamine receptor 3A (Homo sapiens, UniProt P46098); experiment: Displacement of [3H]GR65630 from human 5HT3A receptor in HEK293 cells; format: cell-based
T4 sequence (P46098 whole entry): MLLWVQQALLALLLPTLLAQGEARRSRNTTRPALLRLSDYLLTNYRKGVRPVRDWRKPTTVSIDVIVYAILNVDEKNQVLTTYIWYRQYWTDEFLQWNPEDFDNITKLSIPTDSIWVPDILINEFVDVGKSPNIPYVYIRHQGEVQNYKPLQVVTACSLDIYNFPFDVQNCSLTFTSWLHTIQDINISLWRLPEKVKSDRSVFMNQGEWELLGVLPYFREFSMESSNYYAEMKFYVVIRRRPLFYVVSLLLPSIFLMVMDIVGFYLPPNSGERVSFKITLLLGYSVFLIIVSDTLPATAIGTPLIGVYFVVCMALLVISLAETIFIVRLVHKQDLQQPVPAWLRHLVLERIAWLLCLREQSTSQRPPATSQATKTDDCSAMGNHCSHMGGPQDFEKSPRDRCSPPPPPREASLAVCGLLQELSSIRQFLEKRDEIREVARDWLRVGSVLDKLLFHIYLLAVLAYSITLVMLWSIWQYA

[22] = Displacement of [3H]methyllycaconitine from chimeric alpha7nAChR W55Y mutant/5HT3A receptor in tsA201 cells; format: cell-based, Homo sapiens; summary of the method: as §1
[23] = target: T1, Neuronal acetylcholine receptor; alpha3/beta4; experiment: Displacement of [3H]epibatidine from recombinant rat alpha-3-beta-4 nAChr in HEK293 cell line; format: cell-based
[24] = Displacement of [3H]methyllycaconitine from chimeric alpha-7nAChR K145R mutant /5HT3A receptor in tsA201 cells; format: cell-based, Homo sapiens; summary of the method: as §1
[25] = test system: tsA201; experiment: Displacement of [3H]methyllycaconitine from chimeric alpha-7nAChR Y188A mutant/5-HT3A receptor in tsA201 cells; format: cell-based; conditions: Homo sapiens; summary of the method: as §1

T1 sequence (P04757 whole entry): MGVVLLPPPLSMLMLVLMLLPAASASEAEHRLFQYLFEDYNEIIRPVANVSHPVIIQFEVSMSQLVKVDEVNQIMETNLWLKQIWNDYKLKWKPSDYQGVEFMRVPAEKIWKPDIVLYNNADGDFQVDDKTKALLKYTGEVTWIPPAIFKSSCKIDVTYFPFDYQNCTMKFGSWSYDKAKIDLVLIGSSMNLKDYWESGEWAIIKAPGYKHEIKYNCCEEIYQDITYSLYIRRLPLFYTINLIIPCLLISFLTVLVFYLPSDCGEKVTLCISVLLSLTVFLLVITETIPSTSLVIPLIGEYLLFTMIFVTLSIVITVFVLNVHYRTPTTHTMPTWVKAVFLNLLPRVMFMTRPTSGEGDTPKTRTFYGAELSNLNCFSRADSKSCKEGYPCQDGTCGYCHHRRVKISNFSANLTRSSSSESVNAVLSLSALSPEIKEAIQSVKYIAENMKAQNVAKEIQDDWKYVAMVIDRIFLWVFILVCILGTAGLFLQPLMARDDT
T1 sequence (P12392 whole entry): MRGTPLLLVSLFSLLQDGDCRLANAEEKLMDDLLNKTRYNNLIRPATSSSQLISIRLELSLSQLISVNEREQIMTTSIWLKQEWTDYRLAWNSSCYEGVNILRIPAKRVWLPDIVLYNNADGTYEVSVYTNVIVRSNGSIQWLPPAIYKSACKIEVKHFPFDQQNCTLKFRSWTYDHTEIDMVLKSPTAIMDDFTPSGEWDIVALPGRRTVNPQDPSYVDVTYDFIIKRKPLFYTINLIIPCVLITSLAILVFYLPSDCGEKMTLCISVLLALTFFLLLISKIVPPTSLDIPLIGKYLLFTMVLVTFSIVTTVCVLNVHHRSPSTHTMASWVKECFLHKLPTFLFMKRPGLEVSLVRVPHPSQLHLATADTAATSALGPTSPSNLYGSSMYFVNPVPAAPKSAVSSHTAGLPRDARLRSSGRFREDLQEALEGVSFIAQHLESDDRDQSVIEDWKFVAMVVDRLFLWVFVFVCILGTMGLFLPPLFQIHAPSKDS

O=[N+]([O-])c1ccc(C[N+]23CC[C@@H]4[C@@H]5[C@@H]6[C@@H](OCC=C(C2)[C@@H]6C[C@@H]43)N2c3ccccc3[C@@]34CC[N+]6(Cc7ccc([N+](=O)[O-])cc7)CC7=CCO[C@H]([C@@H]([C@H]23)[C@H]7C[C@@H]46)N5c2ccccc2)cc1.[Br-].[Br-] (some centres undefined)
pIC50 ([1]; hek293): < 4
IC50 ([1]; read-out: IC50): > 100000 nM
Ki [2]: 28 nM
pKi [2]: 7.56
IC50 ([3]; read-out: IC50): 19000 nM
IC50 ([3]; read-out: pIC50 (converted)): 19500 nM
IC50 ([4]; read-out: IC50): > 100000 nM
IC50 ([4]; read-out: pIC50 (converted)): > 100000 nM
Activity [5]: inactive
IC50 ([6]; read-out: IC50): 370 nM
IC50 ([6]; read-out: pIC50 (converted)): 372 nM
Ki [7]: 50 nM
pKi [7]: 7.3
Ki [8]: 31 nM
pKi [8]: 7.51
IC50 [9]: > 100000 nM
pIC50 ([9]; hek293): < 4
Ki [10]: 34 nM
pKi [10]: 7.47
Ki [11]: 18 nM
pKi [11]: 7.74
IC50 ([12]; read-out: IC50): 1200 nM
IC50 ([12]; read-out: pIC50 (converted)): 1170 nM
Ki [13]: 740 nM
pKi [13]: 6.13
IC50 ([14]; read-out: IC50): 25000 nM
IC50 ([14]; read-out: pIC50 (converted)): 25100 nM
IC50 ([15]; read-out: IC50): 15000 nM
IC50 ([15]; read-out: pIC50 (converted)): 15500 nM
Activity [16]: inactive
Ki [17]: 17 nM
pKi [17]: 7.76
IC50 [18]: 360 nM and 363 nM
Activity [19]: inactive
Ki [20]: 35 nM
pKi [20]: 7.45
Ki [21]: 23000 nM
Ki [22]: 37 nM
pKi [22]: 7.43
Ki [23]: > 100000 nM
pKi ([23]; hek293): < 4
Ki [24]: 58 nM
pKi [24]: 7.24
Activity [25]: inactive
